Reference: ChEMBL document CHEMBL4038327, “Inhibitory Kappa B Kinase α (IKKα) Inhibitors That Recapitulate Their Selectivity in Cells against Isoform-Related Biomarkers” (J Med Chem, 2017)

Tests used:
[1] = target: T1, Inhibitor of nuclear factor kappa-B kinase subunit alpha (Homo sapiens, UniProt O15111); experiment: Inhibition of recombinant human N-terminal GST-tagged IKKalpha (1 to 745 residues) expressed in baculovirus expression system using biotinylated IkBalpha as substrate after 60 mins by DELFIA
T1 sequence (O15111 whole entry): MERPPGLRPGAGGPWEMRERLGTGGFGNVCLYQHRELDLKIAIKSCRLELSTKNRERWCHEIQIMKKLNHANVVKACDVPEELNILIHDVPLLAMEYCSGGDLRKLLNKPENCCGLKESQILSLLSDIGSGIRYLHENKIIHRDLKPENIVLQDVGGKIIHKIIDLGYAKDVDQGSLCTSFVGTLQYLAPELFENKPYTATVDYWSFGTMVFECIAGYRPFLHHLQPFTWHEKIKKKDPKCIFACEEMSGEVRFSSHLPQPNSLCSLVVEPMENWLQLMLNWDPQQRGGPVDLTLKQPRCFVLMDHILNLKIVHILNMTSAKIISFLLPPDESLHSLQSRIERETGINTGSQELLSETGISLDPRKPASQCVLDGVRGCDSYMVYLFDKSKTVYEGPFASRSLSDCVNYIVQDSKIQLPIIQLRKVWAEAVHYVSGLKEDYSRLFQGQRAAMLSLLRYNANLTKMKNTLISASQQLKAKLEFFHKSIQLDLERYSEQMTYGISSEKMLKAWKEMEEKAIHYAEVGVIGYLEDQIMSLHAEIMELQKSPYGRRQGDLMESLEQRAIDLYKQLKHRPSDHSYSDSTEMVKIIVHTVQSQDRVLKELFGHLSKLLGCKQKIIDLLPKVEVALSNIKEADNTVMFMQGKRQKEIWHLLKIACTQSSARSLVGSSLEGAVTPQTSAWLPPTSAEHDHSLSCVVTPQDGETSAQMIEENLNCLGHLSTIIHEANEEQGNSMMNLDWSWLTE

[2] = target: T2, Inhibitor of nuclear factor kappa-B kinase subunit beta (Homo sapiens, UniProt O14920); experiment: Inhibition of recombinant full length human IKKbeta expressed in baculovirus infected sf9 insect cells using biotinylated IkBalpha as substrate after 60 mins by DELFIA
T2 sequence (O14920 whole entry): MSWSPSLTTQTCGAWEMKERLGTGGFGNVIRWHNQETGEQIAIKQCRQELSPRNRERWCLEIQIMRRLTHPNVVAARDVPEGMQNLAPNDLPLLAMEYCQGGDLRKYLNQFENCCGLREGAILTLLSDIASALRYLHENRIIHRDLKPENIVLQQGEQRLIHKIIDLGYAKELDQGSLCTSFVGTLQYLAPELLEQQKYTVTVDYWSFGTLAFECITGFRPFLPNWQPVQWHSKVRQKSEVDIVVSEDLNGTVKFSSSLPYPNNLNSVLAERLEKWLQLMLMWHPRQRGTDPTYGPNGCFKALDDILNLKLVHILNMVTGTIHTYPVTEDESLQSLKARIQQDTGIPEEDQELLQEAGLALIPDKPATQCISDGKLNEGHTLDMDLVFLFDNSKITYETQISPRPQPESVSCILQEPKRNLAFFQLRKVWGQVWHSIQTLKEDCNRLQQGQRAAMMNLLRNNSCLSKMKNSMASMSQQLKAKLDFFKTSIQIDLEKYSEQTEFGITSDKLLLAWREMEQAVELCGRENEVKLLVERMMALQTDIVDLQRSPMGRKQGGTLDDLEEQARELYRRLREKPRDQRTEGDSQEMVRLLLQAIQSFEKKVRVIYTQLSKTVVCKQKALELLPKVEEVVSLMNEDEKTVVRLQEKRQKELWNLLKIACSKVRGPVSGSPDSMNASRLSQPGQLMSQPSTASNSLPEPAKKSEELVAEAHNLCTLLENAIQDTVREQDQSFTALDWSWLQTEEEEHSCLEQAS
Procedure, shortened: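 Recombinant IKKβ (37 nM) was incubated with biotinylated IκB-α (Ser32) peptide (0.375 μM) and 40 μM ATP in Tris-HCl pH 7.5 with MgCl2, EDTA, DTT and BSA for 60 min at 30 °C. The reaction was quenched with EDTA and captured on streptavidin. Detection used anti-phospho-IκBα (Ser32/36) mAb plus Eu-anti-mouse IgG, read by time-resolved fluorescence (340/615 nm). Apparent Ki was obtained via Cheng–Prusoff, n=3.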

Ki [1] [µM] | Ki [2] [µM] | Structure (SMILES)
> 30 | > 30 | N#Cc1c[nH]c2nc(N)nc(Nc3ccc(C(=O)O)cc3)c12
> 30 | > 30 | N#Cc1c[nH]c2nc(N)nc(N)c12
5.3 | 5.9 | N#Cc1c[nH]c2nc(N)nc(N3CCC(S(N)(=O)=O)CC3)c12
> 30 | 20 | N#Cc1c[nH]c2nc(N)nc(N3CCOCC3)c12
1.8 | > 30 | N#Cc1c[nH]c2nc(N)nc(NC3CCCCC3)c12
2.9 | 0.61 | Nc1nc(-c2ccc(S(N)(=O)=O)cc2)c2cc[nH]c2n1
5.3 | > 30 | N#Cc1c[nH]c2nc(N)nc(N3CCCCC3)c12
> 30 | > 30 | Nc1nc(N[C@H]2CC[C@H](O)CC2)c2cc[nH]c2n1
> 30 | > 30 | Nc1nc(NC2CCCCC2)c2cc[nH]c2n1
1.6 | > 30 | N#Cc1c[nH]c2nc(N)nc(NCCO)c12
> 30 | > 30 | N#Cc1c[nH]c2nc(N)nc(N3CCN(CCO)CC3)c12
16 | > 30 | N#Cc1c[nH]c2nc(N)nc(NCC3CC3)c12
0.8 | 3.6 | N#Cc1c[nH]c2nc(N)nc(N[C@@H]3C[C@H](O)[C@@H](O)[C@H]3O)c12
> 30 | > 30 | N#Cc1c[nH]c2nc(N)nc(N3CC[C@@H](O)C3)c12
4 | > 30 | N#Cc1c[nH]c2nc(N)nc(Cl)c12
> 30 | > 30 | Nc1nc(N2CCCCC2)c2cc[nH]c2n1
> 30 | > 30 | CN(c1nc(N)nc2[nH]cc(C#N)c12)C1CCCCC1
> 30 | > 30 | N#Cc1c[nH]c2nc(N)nc(NCCN3CCOCC3)c12
> 30 | > 30 | Nc1nc(NC2CCCCC2)c2c(C(F)(F)F)c[nH]c2n1
> 30 | > 30 | Nc1nc(Cl)c2cc[nH]c2n1
6 | > 30 | N#Cc1c[nH]c2nc(N)nc(N3CC[C@H](O)C3)c12
> 30 | > 30 | N#Cc1c[nH]c2nc(N)nc(-c3cccc(C(N)=O)c3)c12
13 | > 30 | N#Cc1c[nH]c2nc(N)nc(Nc3ccccc3)c12
5.3 | > 30 | N#Cc1c[nH]c2nc(N)nc(NCc3ccccc3)c12
> 30 | > 30 | N#Cc1c[nH]c2nc(N)nc(-c3ccccc3C(N)=O)c12
2 | > 30 | N#Cc1c[nH]c2nc(N)nc(N[C@H]3CC[C@H](O)CC3)c12
> 30 | > 30 | NC(=O)c1c[nH]c2nc(N)nc(N[C@H]3CC[C@H](O)CC3)c12
13 | > 30 | CNc1nc(N)nc2[nH]cc(C#N)c12

Continued, compound first:

Structure (SMILES) | Ki [1] [µM] | Ki [2] [µM]
N#Cc1c[nH]c2nc(N)nc(N3CCC[C@@H]3CO)c12 | 2.5 | > 30
N#Cc1c[nH]c2nc(N)nc(-c3ccccc3O)c12 | 15 | > 30
N#Cc1c[nH]c2nc(N)nc(-c3ccc(O)cc3)c12 | 1.6 | 20
CS(=O)(=O)c1ccc(-c2nc(N)nc3[nH]cc(C#N)c23)cc1 | 2.4 | 0.3
N#Cc1c[nH]c2nc(N)nc(N3CCN(c4ccccc4)CC3)c12 | > 30 | > 30
CN1CCN(c2nc(N)nc3[nH]cc(C#N)c23)CC1 | > 30 | > 30
N#Cc1c[nH]c2nc(N)nc(-c3cccc(CO)c3)c12 | 9.8 | 4
N#Cc1c[nH]c2nc(N)nc(-c3cccc(F)c3)c12 | 7.7 | > 30
N#Cc1c[nH]c2nc(N)nc(N(CCO)C3CCCCC3)c12 | > 30 | > 30
N#Cc1c[nH]c2nc(N)nc(-c3ccccc3CO)c12 | > 30 | > 30
N#Cc1c[nH]c2nc(N)nc(-c3ccccc3S(N)(=O)=O)c12 | > 30 | > 30
NS(=O)(=O)c1ccc(-c2ncnc3[nH]ccc23)cc1 | 1.5 | 2.5
N#Cc1c[nH]c2nc(N)nc(N3CCN(CCCO)CC3)c12 | 12.1 | > 30
N#Cc1c[nH]c2nc(N)nc(-c3ccc(C(N)=O)cc3)c12 | 16 | > 30
N#Cc1c[nH]c2nc(N)nc(-c3ccc(F)cc3)c12 | 10 | > 30
N#Cc1c[nH]c2nc(N)nc(-c3cccc(S(N)(=O)=O)c3)c12 | 5.3 | 5.9
N#Cc1c[nH]c2ncnc(-c3ccc(S(N)(=O)=O)cc3)c12 | 2.1 | > 30
N#Cc1c[nH]c2nc(N)nc(-c3ccccc3)c12 | 1.7 | > 30
N#Cc1c[nH]c2nc(N)nc(-c3ccccc3F)c12 | 2 | > 30
CNS(=O)(=O)c1ccc(-c2nc(N)nc3[nH]cc(C#N)c23)cc1 | 1.7 | 0.4
N#Cc1c[nH]c2nc(N)nc(N3CCC[C@H]3CO)c12 | 3.1 | > 30
Cc1ccc(NS(=O)(=O)c2ccc(-c3nc(N)nc4[nH]cc(C#N)c34)cc2)cc1 | 16 | 1.4
CS(=O)(=O)Nc1ccc(-c2nc(N)nc3[nH]cc(C#N)c23)cc1 | 1.4 | 0.1
N#Cc1c[nH]c2nc(N)nc(-c3cccc(O)c3)c12 | 2.4 | 3.8
N#Cc1c[nH]c2nc(N)nc(Nc3ccc(S(N)(=O)=O)cc3)c12 | 10 | > 30
